For series [1] the following is noted: rats; cited from earlier work.
Series [2] has as its system advanced or metastatic non-hematologic malignancies. Conditions: FIH study; cited from earlier work.
For series [3], the system named is advanced or metastatic solid tumors. As to the kind of experiment: Investigator-assessed anti-tumor activity, RECIST version 1.1. The class given is in vivo, human. The procedure, abridged: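 Open-label phase I study in Japanese and Taiwanese patients (ECOG 0–1) given oral drug once daily, continuously, in 28-day cycles at 50, 100 or 200 mg. CT/MRI at screening, at end of cycle 2, then every two cycles until treatment ended. Objective response was CR or PR; disease control was CR, PR or SD. Evaluable patients had baseline plus ≥1 post-baseline assessment. Analysis was descriptive on patients receiving ≥1 dose.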

The conditions of series [4]: liquid dispersion vs. tablet; with/without a high-calorie meal; cited from earlier work.
Another series has as its system MiaPaCa2 xenograft. Conditions: QD; cited from earlier work.
Series [5] can be described thus: Phase I dose-finding study: safety, DLT and MTD. The class given is in vivo, human. The procedure, abridged: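 Open-label 3 + 3 dose escalation in cohorts of three to six patients. Oral dosing was once daily, continuous, in 28-day cycles, starting at 50 mg, with 100 and 200 mg planned. DLT was assessed during cycle 1. MTD was the highest level with DLT in none or one of six patients, followed by an expansion cohort at that dose. AEs were graded by CTCAE v4.03 in all patients receiving ≥1 dose.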

The conditions of series [6]: cited from earlier work.
The conditions of series [7]: dogs; cited from earlier work.
Series [8] in a line: Plasma and urine pharmacokinetics in cycle 1. The class given is in vivo, human.
The conditions of series [9]: at lesser frequency than BI 853520; cited from earlier work.
The next series concerns advanced solid tumors. The conditions noted are these: mixed populations of patients with advanced solid tumors; cited from earlier work.
Setting [10] is: 200 mg QD, N = 10, geometric mean.

Entries after “also recorded” stand apart in the source; their conditions may differ. Like-named read-outs stand apart in the source and are kept apart here. Marks after values point to notes of the source that are not given here.

We go through four compounds from article PMC6407737 (Targeted Oncology, 2019).

As to `COc1cc(C(=O)NC2CCN(C)CC2)c(F)cc1Nc1ncc(C(F)(F)F)c(Oc2cccc3c2C(=O)N(C)C3)n1` [BI 853520], in series [1], the “principal toxicological target organs” value was “gastrointestinal tract and liver”. Besides, in series [2], the disease control rate was 27%, the “median duration of disease control” value is given as 3.3 months and the radiographic objective responses result was “no radiographic objective responses were reported”. In series [3] (21 treated patients), the “confirmed objective response rate” value is reported as 5%, the disease control rate amounted to 29% and the “patients with progressive disease” value is reported as 57%. Besides, in series [3] (N = 21), the “Best confirmed response: Complete response” value is recorded as 0 N (%), the “Best confirmed response: Progressive disease” value is on record as 12 (57) N (%) and the “Best confirmed response: Stable disease” value was 5 (24)^d N (%). Also, the “Best confirmed response: Objective response” value in series [3] (N = 21, complete response or partial response) is listed as 1 (5) N (%). For the same compound, in series [3] (N = 21, complete response, partial response, or stable disease), the “Best confirmed response: Disease control” value is 6 (29) N (%). For the same compound, the “Best confirmed response: Partial response” value in series [3] (N = 21, patient with gastric cancer (100 mg cohort)) is 1 (5)^c N (%). Further, the “median duration of disease control” value in series [3] (six patients with confirmed disease control) is given as 3.7 months. In addition, in series [4], the “impact of formulation and food on pharmacokinetics” value is recorded as “neither formulation (liquid dispersion vs. tablet) nor administration with/without a high-calorie meal have notable impact”. Further, the active dose in the series on MiaPaCa2 xenograft is on record as 12.5 mg/kg. Moreover, the “evaluable patients treated at the MTD who experienced DLT” value in series [5] (200 mg QD) was “two of 15”. In series [5] (21 treated patients), the “drug-related serious AEs” value was “None of the SAEs was considered drug-related”, the “patients who discontinued treatment due to AEs” value came to 19%, the “patients with drug-related adverse events” value stood at 90% and the “patients with drug-related diarrhea” value is recorded as 38%. In addition, in series [5] (21 treated patients), the “patients with drug-related nausea” value turned out to be 29%, the “patients with drug-related proteinuria” value worked out at 48%, the “patients with drug-related vomiting” value was found to be 19% and the “patients with serious AEs (SAEs)” value is recorded as 24%. For the same compound, in series [5] (50, 100, or 200 mg cohorts), the “dose-limiting toxicities during cycle 1” value is “no dose-limiting toxicities were observed; also recorded: no DLTs were observed”. For the same compound, in [5] (N = 21, all dose cohorts), the “Any drug-related AE” value was 19 (90) N (%), the “Drug-related AE: AST increased” value was 1 (5) N (%), the “Drug-related AE: Abdominal pain upper” value is reported as 1 (5) N (%) and the “Drug-related AE: Anemia” value is listed as 1 (5) N (%). Also, in [5] (N = 21, all dose cohorts), the “Drug-related AE: Back pain” value is on record as 1 (5) N (%), the “Drug-related AE: Blood bilirubin increased” value is 1 (5) N (%), the “Drug-related AE: Blood creatinine increased” value is listed as 1 (5) N (%) and the “Drug-related AE: Decreased appetite” value is 2 (10) N (%). In addition, in series [5] (N = 21, all dose cohorts), the “Drug-related AE: Dehydration” value is given as 1 (5) N (%), the “Drug-related AE: Diarrhea” value is 8 (38) N (%), the “Drug-related AE: Dupuytren’s contracture” value is 2 (10) N (%) and the “Drug-related AE: Erectile dysfunction” value is 1 (5) N (%). In series [5] (N = 21, all dose cohorts), the “Drug-related AE: Fatigue” value was 1 (5) N (%), the “Drug-related AE: Inguinal hernia” value is 1 (5) N (%), the “Drug-related AE: Nausea” value is recorded as 6 (29) N (%) and the “Drug-related AE: Proteinuria” value is reported as 10 (48) N (%). Also, in series [5] (N = 21, all dose cohorts), the “Drug-related AE: Rash, maculo-papular” value was 2 (10) N (%) and the “Drug-related AE: Vomiting” value is on record as 4 (19) N (%). In [5] (QD continuous daily dosing, 28-day cycles, Japanese and Taiwanese patients), the “maximum tolerated dose (MTD)” value came out at 200 mg. For the same compound, the “DLTs reported overall during the study” value in series [5] (all treated patients, all cycles) is recorded as “three of 21”. Further, in series [6] (50 mg QD or 100 mg QD), the “DLTs or DRAEs of grade ≥ 2” value is listed as “neither 50 mg QD or 100 mg QD had resulted in dose-limiting toxicities”. The “maximum tolerated dose (MTD)” value in [6] (QD continuous dosing, predominantly (92%) Caucasian population) is 200 mg. The “patients with grade 3 proteinuria” value in series [6] (dose expansion phase of the FIH study) was 21%. For the same compound, the “principal toxicological target organs” value in series [7] was “gastrointestinal tract and liver”. Also, the “cumulative fraction excreted in urine” value in [8] (200 mg QD cohort) is on record as “less than 9%”. In [8] (setting [10]), the “RA,AUC (accumulation ratio, AUC at steady state / single dose)” value worked out at 2.15 and the “RA,Cmax (accumulation ratio, Cmax at steady state / single dose)” value is given as 1.62. Further, the trough plasma concentrations result in series [8] (cycle 1, repeated QD dosing) is “stable from day 8 to day 28”. Further, in series [8] (human, plasma, oral, 200 mg, AUC0−∞, single dose, 200 mg QD cohort, N = 15, geometric mean), the AUC(0-inf) (usually the area under the concentration-time curve extrapolated to infinity) is 26.3 µM·h. In series [8] (human, plasma, oral, 200 mg, AUCτ,1, single dose, 200 mg QD cohort, N = 15, geometric mean), the AUC (in general, the area under the concentration-time curve, a measure of exposure) was 15.3 µM·h. In addition, the peak level in series [8] (human, plasma, oral, 200 mg, Cmax, single dose, 200 mg QD cohort, N = 15, geometric mean) (Cmax) was 1570 nM. The Vd/F (as a rule, the volume of distribution divided by bioavailability) in series [8] (human, plasma, oral, 200 mg, Vz/F, single dose, 200 mg QD cohort, N = 15, geometric mean) was 391 L. For the same compound, the time of peak concentration (Tmax) – broadly, the time from dosing to the highest level – in series [8] (human, plasma, oral, 200 mg, tmax, single dose, 200 mg QD cohort, N = 15, median) was determined as 2 h. Moreover, the half-life – broadly, how long it takes for the measured level to halve – in series [8] (human, plasma, oral, 200 mg, t½, single dose, 200 mg QD cohort, N = 15, geometric mean) is 20.9 h. Further, the “tmax,ss” value in [8] (multiple dose, steady state day 28, 200 mg QD, N = 10, median) came out at 2.94 h. Besides, the “CL/F,ss” value in [8] (multiple dose, steady state, 200 mg QD, N = 10, geometric mean) stood at 155 mL/min. In addition, the “fe0−24,ss” value in [8] (multiple dose, steady state, 200 mg QD, urine, N = 10, geometric mean) came to 8.86%. Further, in [8] (single dose, 200 mg QD cohort, N = 15, geometric mean), the apparent clearance (CL/F) (as a rule, the apparent clearance, not corrected for the fraction that reaches the circulation) is recorded as 216 mL/min. Moreover, the “fe0–24” value in series [8] (single dose, 200 mg QD cohort, urine, data for 13 patients, geometric mean) is 5.60^b %.
On to `CONC(=O)c1ccccc1Nc1cc(Nc2cc(C)nn2C(C)C)ncc1Cl` [GSK2256098], for which, in series [9], the proteinuria entry was “Proteinuria has been reported”. The “anti-tumor activity in phase I” value in the series on advanced solid tumors was “evidence of disease stabilization”.
In the case of `CN(c1ncccc1CNc1nc(Nc2ccc3c(c2)CC(=O)N3)ncc1C(F)(F)F)S(C)(=O)=O` [PF-00562271], in series [9], the proteinuria entry is “Proteinuria has been reported”. Moreover, the “anti-tumor activity in phase I” value in the series on advanced solid tumors is “evidence of disease stabilization”.
On to `CNC(=O)c1ccc(Nc2ncc(C(F)(F)F)c(NCc3nccnc3N(C)S(C)(=O)=O)n2)cc1` [VS-6063], for which the “anti-tumor activity in phase I” value in the series with advanced solid tumors is “evidence of disease stabilization”.
